Assay results from paper PMC7970580 (ACS Omega, 2021).
Read-outs that look alike come from different tables or passages of the source.

Experiments:
Format in all cases: cell-based
[1] = tested on: HeLa; test: MTT antiproliferative assay, cervical HeLa cells; details: Homo sapiens, 72 h, read-out: IC50 values, HeLa
Method in brief: (§1)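 ATCC-sourced cancer cells were seeded in RPMI 1640 at 20 000 cells/mL and left 24 h to adhere. Serial dilutions of test compound ([…], in DMSO) were added, then incubated 72 h. MTT (5 mg/mL in PBS) was added for 4 h. Medium was removed, formazan dissolved in DMSO and read at 570 nm. IC50 came from linear regression of the dose–response curve; three runs, mean ± SD.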

[2] = tested on: U937; test: MTT antiproliferative assay, leukemia U937 cells; details: Homo sapiens, U-937, 72 h, read-out: IC50 values, U937
Method in brief: as §1

[3] = tested on: RKOP 27; test: MTT antiproliferative assay, colon RKOP 27 cells; details: RKOp27, 72 h, read-out: IC50 values, RKOP 27
Method in brief: as §1

[4] = tested on: NCIH 460; test: MTT antiproliferative assay, large-cell lung NCIH 460 cells; details: Homo sapiens, NCI-H460, 72 h, read-out: IC50 values, N CIH 460
Method in brief: as §1

[5] = tested on: SKMEL-28; test: MTT antiproliferative assay, melanoma SKMEL-28 cells; details: read-out: IC50 values, SKMEL-28
Method in brief: as §1

Molecule: N#Cc1c(-c2ccc(Cl)cc2)cc(-c2cccc3ccccc23)n(C(=S)Nc2ccccc2)c1=O [5a, 4-(4-Chlorophenyl)-3-cyano-6-(naphthalen-1-yl)-2-oxo-N-phenylpyridine-1(2H)-carbothioamide]
- IC50 [1]: 973 ± 185 nM
- IC50 [2]: 1530 ± 255 nM
- IC50 [3]: 635 ± 45.8 nM
- IC50 [4]: 518 ± 56.6 nM
- IC50 ([5]; Homo sapiens, SK-MEL-28, 72 h): 1160 ± 318 nM

Molecule: N#Cc1c(-c2ccc(Cl)cc2)cc(-c2cccc3ccccc23)nc1NCCN [10a, 2-((2-Aminoethyl)amino)-4-(4-chlorophenyl)-6-(naphthalen-1-yl)nicotinonitrile]
- IC50 [1]: 1160 ± 206 nM
- IC50 [2]: 1810 ± 369 nM
- IC50 [3]: 596 ± 59 nM
- IC50 [4]: 896 ± 78 nM
- IC50 ([5]; Homo sapiens, SK-MEL-28, 72 h): 1790 ± 236 nM

Molecule: N#Cc1c(-c2cccs2)cc(-c2cccc3ccccc23)[nH]c1=S [7b, 6-(Naphthalen-1-yl)-4-(thiophen-2-yl)-2-thioxo-1,2-dihydropyridine-3-carbonitrile]
- IC50 [1]: 1370 ± 213 nM
- IC50 [2]: 1570 ± 321 nM
- IC50 [3]: 697 ± 72 nM
- IC50 [4]: 638 ± 138 nM
- IC50 ([5]; Homo sapiens, SK-MEL-28, 72 h): 1130 ± 137 nM

Molecule: N#Cc1c(-c2cccs2)cc(-c2cccc3ccccc23)nc1Cl [6b, 2-Chloro-6-(naphthalen-1-yl)-4-(thiophen-2-yl)nicotinonitrile]
- IC50 [1]: 795 ± 96 nM
- IC50 [2]: 2550 ± 374 nM
- IC50 [3]: 695 ± 56 nM
- IC50 [4]: 728 ± 88 nM
- IC50 ([5]; Homo sapiens, SK-MEL-28, 72 h): 1370 ± 215 nM

Molecule: Cc1nnc2c(C#N)c(-c3cccs3)cc(-c3cccc4ccccc34)n12 [12b, 3-Methyl-5-(naphthalen-1-yl)-7-(thiophen-2-yl)-[1,2,4]triazolo[4,3-a]pyridine-8-carbonitrile]
- IC50 [1]: 1440 ± 108 nM
- IC50 [2]: 1470 ± 151 nM
- IC50 [3]: 869 ± 87 nM
- IC50 [4]: 648 ± 76 nM
- IC50 ([5]; Homo sapiens, SK-MEL-28, 72 h): 1370 ± 389 nM

Molecule: CCCCCCCCN(c1nc(-c2cccc3ccccc23)cc(-c2ccc(Cl)cc2)c1C#N)c1nc(-c2cccc3ccccc23)cc(-c2ccc(Cl)cc2)c1C#N [8a, 2,2′-(Octylazanediyl)bis(4-(4-chlorophenyl)-6-(naphthalen-1-yl)nicotinonitrile)]
- IC50 [1]: 229 ± 74 nM
- IC50 [2]: 544 ± 74 nM
- IC50 [3]: 40 ± 2.1 nM
- IC50 [4]: 48 ± 7.4 nM
- IC50 ([5]; Homo sapiens, SK-MEL-28, 72 h): 774 ± 21 nM

Molecule: Cc1cc(=O)[nH]n1-c1nc(-c2cccc3ccccc23)cc(-c2cccs2)c1C#N [13b, 2-(5-Methyl-3-oxo-2,3-dihydro-1H-pyrazol-1-yl)-6-(naphthalen-1-yl)-4-(thiophen-2-yl)nicotinonitrile]
- IC50 [1]: 1360 ± 139 nM
- IC50 [2]: 1760 ± 68 nM
- IC50 [3]: 698 ± 79 nM
- IC50 [4]: 869 ± 76 nM
- IC50 ([5]; Homo sapiens, SK-MEL-28, 72 h): 1360 ± 182 nM

Molecule: N#Cc1c(-c2ccc(Cl)cc2)cc(-c2cccc3ccccc23)[nH]c1=O [4a, 4-(4-Chlorophenyl)-6-(naphthalen-1-yl)-2-oxo-1,2-dihydropyridine-3-carbonitrile]
- IC50 [1]: 250 ± 19 nM
- IC50 [2]: 766 ± 19 nM
- IC50 [3]: 30 ± 1.5 nM
- IC50 [4]: 66 ± 9 nM
- IC50 ([5]; Homo sapiens, SK-MEL-28, 72 h): 590 ± 15 nM

Molecule: Cc1cc(=O)[nH]n1-c1nc(-c2cccc3ccccc23)cc(-c2ccc(Cl)cc2)c1C#N [13a, 4-(4-Chlorophenyl)-2-(5-methyl-3-oxo-2,3-dihydro-1H-pyrazol-1-yl)-6-(naphthalen-1-yl)nicotinonitrile]
- IC50 [1]: 1270 ± 103 nM
- IC50 [2]: 1690 ± 89 nM
- IC50 [3]: 879 ± 68 nM
- IC50 [4]: 765 ± 89 nM
- IC50 ([5]; Homo sapiens, SK-MEL-28, 72 h): 1500 ± 218 nM

Molecule: N#Cc1c(-c2cccs2)cc(-c2cccc3ccccc23)nc1NN [11b, 2-Hydrazinyl-6-(naphthalen-1-yl)-4-(thiophen-2-yl)nicotinonitrile]
- IC50 [1]: 1260 ± 227 nM
- IC50 [2]: 1590 ± 215 nM
- IC50 [3]: 846 ± 96 nM
- IC50 [4]: 478 ± 96 nM
- IC50 ([5]; Homo sapiens, SK-MEL-28, 72 h): 1300 ± 106 nM

Molecule: Cc1nnc2c(C#N)c(-c3ccc(Cl)cc3)cc(-c3cccc4ccccc34)n12 [12a, 7-(4-Chlorophenyl)-3-methyl-5-(naphthalen-1-yl)-[1,2,4]triazolo[4,3-a]pyridine-8-carbonitrile]
- IC50 [1]: 185 ± 51 nM
- IC50 [2]: 581 ± 51 nM
- IC50 [3]: 48 ± 4.1 nM
- IC50 [4]: 33 ± 5.1 nM
- IC50 ([5]; Homo sapiens, SK-MEL-28, 72 h): 510 ± 41 nM

Molecule: N#Cc1c(-c2cccs2)cc(-c2cccc3ccccc23)nc1NCCN [10b, 2-((2-Aminoethyl)amino)-6-(naphthalen-1-yl)-4-(thiophen-2-yl)nicotinonitrile]
- IC50 [1]: 211 ± 69 nM
- IC50 [2]: 642 ± 69 nM
- IC50 [3]: 46 ± 2.6 nM
- IC50 [4]: 46 ± 6.9 nM
- IC50 ([5]; Homo sapiens, SK-MEL-28, 72 h): 669 ± 26 nM

Molecule: N#Cc1c(-c2cccs2)cc(-c2cccc3ccccc23)n(C(=S)Nc2ccccc2)c1=O [5b, 3-Cyano-6-(naphthalen-1-yl)-2-oxo-N-phenyl-4-(thiophen-2-yl)pyridine-1(2H)-carbothioamide]
- IC50 [1]: 277 ± 55 nM
- IC50 [2]: 980 ± 55 nM
- IC50 [3]: 56 ± 3.2 nM
- IC50 [4]: 32 ± 5.5 nM
- IC50 ([5]; Homo sapiens, SK-MEL-28, 72 h): 755 ± 18 nM

Molecule: N#Cc1c(-c2ccc(Cl)cc2)cc(-c2cccc3ccccc23)nc1NN [11a, 4-(4-Chlorophenyl)-2-hydrazinyl-6-(naphthalen-1-yl)nicotinonitrile]
- IC50 [1]: 255 ± 72 nM
- IC50 [2]: 458 ± 72 nM
- IC50 [3]: 55 ± 3.6 nM
- IC50 [4]: 44 ± 7.2 nM
- IC50 ([5]; Homo sapiens, SK-MEL-28, 72 h): 572 ± 36 nM

Molecule: CCCCCOC(=O)Nc1nc(=O)n([C@@H]2O[C@H](C)[C@@H](O)[C@H]2O)cc1F [capecitabine, reference compound]
- IC50 [3]: 4330 ± 64 nM

Molecule: Nc1ccn([C@@H]2O[C@H](CO)[C@@H](O)C2(F)F)c(=O)n1 [gemcitabine, reference compound]
- IC50 [4]: 2130 ± 50 nM

Molecule: N#Cc1c(-c2ccc(Cl)cc2)cc(-c2cccc3ccccc23)[nH]c1=S [7a, 4-(4-Chlorophenyl)-6-(naphthalen-1-yl)-2-thioxo-1,2-dihydropyridine-3-carbonitrile]
- IC50 [1]: 1020 ± 136 nM
- IC50 [2]: 1630 ± 298 nM
- IC50 [3]: 596 ± 96 nM
- IC50 [4]: 764 ± 102 nM
- IC50 ([5]; Homo sapiens, SK-MEL-28, 72 h): 1240 ± 196 nM

Molecule: CCCCCCCCN(c1nc(-c2cccc3ccccc23)cc(-c2cccs2)c1C#N)c1nc(-c2cccc3ccccc23)cc(-c2cccs2)c1C#N [8b, 2,2′-(Octylazanediyl)bis(6-(naphthalen-1-yl)-4-(thiophen-2-yl)nicotinonitrile)]
- IC50 [1]: 1040 ± 326 nM
- IC50 [2]: 1370 ± 284 nM
- IC50 [3]: 486 ± 49 nM
- IC50 [4]: 468 ± 69 nM
- IC50 ([5]; Homo sapiens, SK-MEL-28, 72 h): 1260 ± 168 nM

Molecule: N#Cc1c(-c2ccc(Cl)cc2)cc(-c2cccc3ccccc23)nc1Cl [6a, 2-Chloro-4-(4-chlorophenyl)-6-(naphthalen-1-yl)nicotinonitrile]
- IC50 [1]: 896 ± 115 nM
- IC50 [2]: 1340 ± 174 nM
- IC50 [3]: 512 ± 32 nM
- IC50 [4]: 689 ± 98 nM
- IC50 ([5]; Homo sapiens, SK-MEL-28, 72 h): 1850 ± 321 nM

Molecule: COc1cccc2c1C(=O)c1c(O)c3c(c(O)c1C2=O)C[C@@](O)(C(=O)CO)C[C@@H]3O[C@H]1C[C@H](N)[C@H](O)[C@H](C)O1 [doxorubicin, reference compound]
- IC50 [2]: 4450 ± 50 nM

Molecule: aldelseukin [reference compound]
- IC50 ([5]; MTT, 72 h, mean ± SD, three runs): 3450 ± 64 nM

Molecule: N#Cc1c(-c2cccs2)cc(-c2cccc3ccccc23)[nH]c1=O [4b, 6-(Naphthalen-1-yl)-2-oxo-4-(thiophen-2-yl)-1,2-dihydropyridine-3-carbonitrile]
- IC50 [1]: 246 ± 69 nM
- IC50 [2]: 836 ± 69 nM
- IC50 [3]: 39 ± 9.8 nM
- IC50 [4]: 58 ± 6.9 nM
- IC50 ([5]; Homo sapiens, SK-MEL-28, 72 h): 669 ± 9.8 nM

Molecule: N#Cc1c(-c2cccs2)cc(-c2cccc3ccccc23)nc1NNC(=O)Cc1ccccc1 [14b, N′-(3-Cyano-6-(naphthalen-1-yl)-4-(thiophen-2-yl)pyridin-2-yl)-2-phenylacetohydrazide]
- IC50 [1]: 1390 ± 110 nM
- IC50 [2]: 976 ± 125 nM
- IC50 [3]: 869 ± 87 nM
- IC50 [4]: 789 ± 69 nM
- IC50 ([5]; Homo sapiens, SK-MEL-28, 72 h): 1360 ± 98 nM
